Reference: ChEMBL document CHEMBL2424583, “Structure-activity relationship and in vitro and in vivo evaluation of the potent cytotoxic anti-microtubule agent N-(4-methoxyphenyl)-N,2,6-trimethyl-6,7-dihydro-5H-cyclopenta[d]pyrimidin-4-aminium chloride and its analogues as antitumor agents” (J Med Chem, 2013)
The source made the active and inactive calls. The rule behind the calls is not given here.

Key:
[1] = system: MDA-MB-435; test: Cell cycle arrest in human MDA-MB-435 cells assessed as […] at 25 nM after 24 hrs by FACS flow cytometric analysis; type: functional, cell-based
Method in brief: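 MDA-MB-435 cells plated and allowed to adhere 24 h, then exposed to drug for 24 h. Cells harvested, stained with Krishan's reagent, and DNA content analysed by flow cytometry.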

[2] = system: SK-MEL-28; test: Cytotoxicity against human SK-MEL-28 cells assessed as growth inhibition after 48 hrs by SRB assay; type: functional; conditions: SK-MEL-28, 48 h
[3] = system: SF-539; test: Cytotoxicity against human SF539 cells assessed as growth inhibition after 48 hrs by SRB assay; type: functional; conditions: SF-539, 48 h
[4] = system: SK-OV-3; test: Antiproliferative activity against human SKOV3 cells after 48 hrs by SRB assay; type: functional, cell-based; conditions: SK-OV-3, 48 h
Method in brief: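 Isogenic pairs: parental SK-OV-3 alongside its Pgp-overexpressing subline MDR-M6-6, and parental HeLa alongside βIII-tubulin-transfected HeLa. Antiproliferative IC50 measured by sulforhodamine B assay, averaged from at least three independent experiments ± SD. Relative resistance is the transduced-line IC50 divided by the parental-line IC50.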

[5] = system: UO-31; test: Cytotoxicity against human UO31 cells assessed as growth inhibition after 48 hrs by SRB assay; type: functional; conditions: UO-31, 48 h
[6] = system: MOLT-4; test: Cytotoxicity against human MOLT4 cells assessed as growth inhibition after 48 hrs by SRB assay; type: functional; conditions: MOLT-4, 48 h
[7] = Cytotoxicity against human NCI-ADR-RES cells assessed as growth inhibition after 48 hrs by SRB assay; type: functional
[8] = system: DU-145; test: Cytotoxicity against human DU145 cells assessed as growth inhibition after 48 hrs by SRB assay; type: functional; conditions: DU-145, 48 h
[9] = system: HOP-62; test: Cytotoxicity against human HOP62 cells assessed as growth inhibition after 48 hrs by SRB assay; type: functional; conditions: HOP-62, 48 h
[10] = Induction of microtubule depolymerization in rat A10 cells after 18 hrs by indirect immunofluorescence assay; type: cell-based
Method in brief: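 A-10 cells were exposed to vehicle or compound for 18 h, fixed, and microtubules were visualized by indirect immunofluorescence. EC50 is the concentration causing about 50% microtubule loss, from at least three independent experiments.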

[11] = system: SN12C; test: Cytotoxicity against human SN12C cells assessed as growth inhibition after 48 hrs by SRB assay; type: functional
[12] = system: IGROV-1; test: Cytotoxicity against human IGROV1 cells assessed as growth inhibition after 48 hrs by SRB assay; type: functional; conditions: IGROV-1, 48 h
[13] = system: SF-295; test: Cytotoxicity against human SF295 cells assessed as growth inhibition after 48 hrs by SRB assay; type: functional; conditions: SF-295, 48 h
[14] = system: NCI-H23; test: Cytotoxicity against human NCI-H23 cells assessed as growth inhibition after 48 hrs by SRB assay; type: functional; conditions: NCI-H23, 48 h
[15] = system: NCI-H460; test: Cytotoxicity against human NCI-H460 cells assessed as growth inhibition after 48 hrs by SRB assay; type: functional; conditions: NCI-H460, 48 h
[16] = system: HCT-15; test: Cytotoxicity against human HCT15 cells assessed as growth inhibition after 48 hrs by SRB assay; type: functional; conditions: HCT-15, 48 h
[17] = system: HOP-92; test: Cytotoxicity against human HOP92 cells assessed as growth inhibition after 48 hrs by SRB assay; type: functional; conditions: HOP-92, 48 h
[18] = system: OVCAR-3; test: Cytotoxicity against human OVCAR3 cells assessed as growth inhibition after 48 hrs by SRB assay; type: functional; conditions: OVCAR-3, 48 h
[19] = target: T1, Tubulin (Sus scrofa) (UniProt P02554+P02550); test: Displacement of [3H]-colchicine from pig brain tubulin at 1 uM after 10 mins by scintillation counting analysis relative to control
[20] = system: RPMI-8226; test: Cytotoxicity against human RPMI8226 cells assessed as growth inhibition after 48 hrs by SRB assay; type: functional; conditions: RPMI-8226, 48 h
[21] = system: Hs-578T; test: Cytotoxicity against human Hs578T cells assessed as growth inhibition after 48 hrs by SRB assay; type: functional
[22] = system: HL-60(TB); test: Cytotoxicity against human HL-60(TB) cells assessed as growth inhibition after 48 hrs by SRB assay; type: functional; conditions: HL-60, 48 h
[23] = target: T1, Tubulin (Sus scrofa); test: Displacement of [3H]-colchicine from pig brain tubulin at 5 uM after 10 mins by scintillation counting analysis relative to control
[24] = system: CCRF-CEM; test: Cytotoxicity against human CCRF-CEM cells assessed as growth inhibition after 48 hrs by SRB assay; type: functional
[25] = system: BT-549; test: Cytotoxicity against human BT549 cells assessed as growth inhibition after 48 hrs by SRB assay; type: functional; conditions: BT-549, 48 h
[26] = system: SF-268; test: Cytotoxicity against human SF268 cells assessed as growth inhibition after 48 hrs by SRB assay; type: functional; conditions: SF-268, 48 h
[27] = system: U-251; test: Cytotoxicity against human U251 cells assessed as growth inhibition after 48 hrs by SRB assay; type: functional; conditions: U-251, 48 h
[28] = system: 786-0; test: Cytotoxicity against human 786-0 cells assessed as growth inhibition after 48 hrs by SRB assay; type: functional; conditions: 786-0, 48 h
[29] = system: RXF 393; test: Cytotoxicity against human RXF393 cells assessed as growth inhibition after 48 hrs by SRB assay; type: functional; conditions: RXF 393, 48 h
[30] = system: TK-10; test: Cytotoxicity against human TK10 cells assessed as growth inhibition after 48 hrs by SRB assay; type: functional; conditions: TK-10, 48 h
[31] = system: UACC-62; test: Cytotoxicity against human UACC62 cells assessed as growth inhibition after 48 hrs by SRB assay; type: functional; conditions: UACC-62, 48 h
[32] = system: OVCAR-4; test: Cytotoxicity against human OVCAR4 cells assessed as growth inhibition after 48 hrs by SRB assay; type: functional; conditions: OVCAR-4, 48 h
[33] = system: A498; test: Cytotoxicity against human A498 cells assessed as growth inhibition after 48 hrs by SRB assay; type: functional; conditions: A498, 48 h
[34] = system: MDA-MB-435; test: Cytotoxicity against human MDA-MB-435 cells assessed as growth inhibition after 48 hrs by SRB assay; type: functional; conditions: MDA-MB-435, 48 h
[35] = Cytotoxicity against human EKVX cells assessed as growth inhibition after 48 hrs by SRB assay; type: functional
[36] = system: MDA-MB-231; test: Cytotoxicity against human MDA-MB-231 cells assessed as growth inhibition after 48 hrs by SRB assay; type: functional; conditions: MDA-MB-231, 48 h
[37] = system: SK-OV-3; test: Cytotoxicity against human SKOV3 cells assessed as growth inhibition after 48 hrs by SRB assay; type: functional; conditions: SK-OV-3, 48 h
[38] = system: SNB-75; test: Cytotoxicity against human SNB75 cells assessed as growth inhibition after 48 hrs by SRB assay; type: functional; conditions: SNB-75, 48 h
[39] = system: OVCAR-5; test: Cytotoxicity against human OVCAR5 cells assessed as growth inhibition after 48 hrs by SRB assay; type: functional; conditions: OVCAR-5, 48 h
[40] = system: NCI-H226; test: Cytotoxicity against human NCI-H226 cells assessed as growth inhibition after 48 hrs by SRB assay; type: functional; conditions: NCI-H226, 48 h
[41] = system: HT-29; test: Cytotoxicity against human HT-29 cells assessed as growth inhibition after 48 hrs by SRB assay; type: functional; conditions: HT-29, 48 h
[42] = system: NCI-H322M; test: Cytotoxicity against human NCI-H322M cells assessed as growth inhibition after 48 hrs by SRB assay; type: functional

T1 sequence (P02550 whole entry, looked up): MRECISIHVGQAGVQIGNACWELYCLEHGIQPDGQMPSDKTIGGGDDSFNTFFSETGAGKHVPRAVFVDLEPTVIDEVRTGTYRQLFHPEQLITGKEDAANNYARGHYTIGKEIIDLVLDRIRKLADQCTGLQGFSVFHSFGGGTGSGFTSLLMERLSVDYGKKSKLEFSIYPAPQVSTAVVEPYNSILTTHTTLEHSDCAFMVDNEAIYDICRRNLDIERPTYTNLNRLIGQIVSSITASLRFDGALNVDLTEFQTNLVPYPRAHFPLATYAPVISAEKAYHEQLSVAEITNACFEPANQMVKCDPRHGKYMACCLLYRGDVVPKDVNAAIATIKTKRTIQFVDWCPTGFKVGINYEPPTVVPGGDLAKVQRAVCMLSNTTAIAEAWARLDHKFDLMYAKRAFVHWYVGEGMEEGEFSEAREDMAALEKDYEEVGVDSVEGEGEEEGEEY
T1 sequence (P02554 whole entry, looked up): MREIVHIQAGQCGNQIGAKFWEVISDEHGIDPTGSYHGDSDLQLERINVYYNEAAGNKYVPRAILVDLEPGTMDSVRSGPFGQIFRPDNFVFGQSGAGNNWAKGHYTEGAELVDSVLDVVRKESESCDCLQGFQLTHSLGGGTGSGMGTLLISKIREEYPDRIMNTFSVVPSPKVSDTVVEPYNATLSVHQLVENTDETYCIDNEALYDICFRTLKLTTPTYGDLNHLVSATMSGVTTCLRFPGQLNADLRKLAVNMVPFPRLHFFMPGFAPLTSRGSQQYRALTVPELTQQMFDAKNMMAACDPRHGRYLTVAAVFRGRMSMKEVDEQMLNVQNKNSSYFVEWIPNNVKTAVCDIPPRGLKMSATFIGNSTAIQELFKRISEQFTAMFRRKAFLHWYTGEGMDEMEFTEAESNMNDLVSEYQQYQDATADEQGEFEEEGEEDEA

## COc1ccc(N(C)c2nc(C)nc3c2CC(C)C3)cc1.Cl (racemic)
[1]
  Activity: Active
[2]
  GI50: < 0.01 µM
[3]
  GI50: 0.0114 µM
[4]
  IC50: 0.0386 µM
[5]
  GI50: 0.0134 µM
[6]
  GI50: 0.0318 µM
[7]
  GI50: < 0.01 µM
[8]
  GI50: 0.0214 µM
[9]
  GI50: 0.0194 µM
[10]
  EC50: 0.056 µM
[11]
  GI50: 0.0318 µM
[12]
  GI50: 0.011 µM
[13]
  GI50: < 0.01 µM
[14]
  GI50: 0.0164 µM
[15]
  GI50: 0.0234 µM
[16]
  GI50: < 0.01 µM
[17]
  GI50: 0.0554 µM
[18]
  GI50: < 0.01 µM
[19]
  inhibition: 60%
[20]
  GI50: 0.0157 µM
[21]
  GI50: < 0.01 µM
[22]
  GI50: < 0.01 µM
[23]
  inhibition (INH): 84%
[24]
  GI50: 0.0163 µM
[25]
  GI50: 0.0219 µM
[26]
  GI50: 0.0152 µM
[27]
  GI50: 0.0125 µM
[28]
  GI50: 0.0348 µM
[29]
  GI50: < 0.01 µM
[30]
  GI50: 0.292 µM
[31]
  GI50: < 0.01 µM
[32]
  GI50: 0.0268 µM
[33]
  GI50: < 0.01 µM
[34]
  GI50: < 0.01 µM
[35]
  GI50: 0.0196 µM
[36]
  GI50: 0.0246 µM
[37]
  GI50: 0.0275 µM
[38]
  GI50: < 0.01 µM
[39]
  GI50: 0.0385 µM
[40]
  GI50: 0.0315 µM
[41]
  GI50: 0.0118 µM
[42]
  GI50: 0.059 µM

## COc1ccc(N(C)c2nc(C)nc3c2CCC3)cc1.Cl
[1]
  Activity: Active
[2]
  GI50: < 0.01 µM
[3]
  GI50: < 0.01 µM
[4]
  IC50: 0.0113 µM
[5]
  GI50: 0.0461 µM
[6]
  GI50: 0.0278 µM
[7]
  GI50: < 0.01 µM
[8]
  GI50: 0.0196 µM
[9]
  GI50: < 0.01 µM
[10]
  EC50: 0.0259 µM
[11]
  GI50: 0.033 µM
[12]
  GI50: 0.0128 µM
[13]
  GI50: < 0.01 µM
[14]
  GI50: 0.0223 µM
[15]
  GI50: 0.0103 µM
[16]
  GI50: < 0.01 µM
[17]
  GI50: 0.016 µM
[18]
  GI50: < 0.01 µM
[19]
  inhibition: 70%
[20]
  GI50: 0.0143 µM
[21]
  GI50: < 0.01 µM
[22]
  GI50: < 0.01 µM
[23]
  inhibition: 92%
[24]
  GI50: < 0.01 µM
[25]
  GI50: 0.0218 µM
[26]
  GI50: 0.0139 µM
[27]
  GI50: < 0.01 µM
[28]
  GI50: 0.0178 µM
[29]
  GI50: < 0.01 µM
[30]
  GI50: 0.0427 µM
[31]
  GI50: < 0.01 µM
[32]
  GI50: 0.0229 µM
[33]
  GI50: < 0.01 µM
[34]
  GI50: < 0.01 µM
[35]
  GI50: 0.0348 µM
[36]
  GI50: 0.0259 µM
[37]
  GI50: 0.0146 µM
[38]
  GI50: < 0.01 µM
[39]
  GI50: 0.0364 µM
[40]
  GI50: 0.0347 µM
[41]
  GI50: < 0.01 µM
[42]
  GI50: 0.0488 µM
